Reference: ChEMBL document CHEMBL1139798, “Synthesis of chlorogenic acid derivatives with promising antifungal activity” (Bioorg Med Chem, 2007)
In brackets after ≈: the same amount, converted by molar mass.

What was measured:
Cryptococcus neoformans = test: Antifungal activity against Cryptococcus neoformans ATCC 32045 after 48 to 72 hrs; assay type: functional
Method in brief: (§1)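 Broth dilution following NCCLS guidelines. Final compound concentrations ran from 0.12 to 64. MIC was taken as the lowest concentration giving 80% inhibition of growth relative to the drug-free control.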

Aspergillus fumigatus = test: Antifungal activity against Aspergillus fumigatus ATCC 13073 after 48 hrs; assay type: functional; conditions: ATCC 13073, 48 h; method in brief: as §1
Candida albicans = test: Antifungal activity against Candida albicans ATCC 90028 after 18 to 24 hrs; assay type: functional; method in brief: as §1
[1] = Lethality in brine shrimp at 100 ug/ml; assay type: organism-based; conditions: artemia, in vivo; read-out: Activity
Pichia kudriavzevii = test: Antifungal activity against Candida krusei ATCC 6258; assay type: functional

Structure (SMILES) | MIC (Cryptococcus neoformans) | MIC (Aspergillus fumigatus) | MIC (Candida albicans) | mortality at 100 ug/ml [1] | MIC (Pichia kudriavzevii)
CCCCCCCCOc1ccc(NC(=O)C(CCCNC(=O)OC(C)(C)C)NC(=O)[C@@]2(O)C[C@@H](OC(=O)/C=C/c3ccc(O)cc3)[C@@H]3OC(C)(C)O[C@@H]3C2)cc1 (stereo not given in full) | > 64 µg/mL | > 64 µg/mL | > 64 µg/mL | 0% | 
CCCCCCCCOc1ccc(NC(=O)C(CO)NC(=O)[C@]2(O)C[C@@H](O)[C@@H](O)[C@H](OC(=O)/C=C/c3ccc(O)c(O)c3)C2)cc1 (stereo not given in full) | 4 µg/mL (≈ 6.2 µM) | > 64 µg/mL | > 64 µg/mL | 18.8% | 
CCCCCCCCOc1ccc(NC(=O)[C@@]2(O)C[C@@H](OC(=O)/C=C/c3ccc(O)c(O)c3)[C@@H]3OC(C)(C)O[C@@H]3C2)cc1 | 2 µg/mL (≈ 3.35 µM) | > 64 µg/mL | 16 µg/mL (≈ 26.8 µM) | 100% | 
CCCCCCCCOc1ccc(NC(=O)C(CCCN)NC(=O)[C@]2(O)C[C@@H](O)[C@@H](O)[C@H](OC(=O)/C=C/c3ccc(O)c(O)c3)C2)cc1 (stereo not given in full) | 1 µg/mL (≈ 1.49 µM) | 16 µg/mL (≈ 23.8 µM) | 4 µg/mL (≈ 5.95 µM) | 37.5% | 
CCCCCCCCOc1ccc(NC(=O)C(CC(=O)OC(C)(C)C)NC(=O)[C@@]2(O)C[C@@H](OC(=O)/C=C/c3ccc(O)c(O)c3)[C@@H]3OC(C)(C)O[C@@H]3C2)cc1 (stereo not given in full) | 2 µg/mL (≈ 2.6 µM) | > 64 µg/mL | > 64 µg/mL | 56.2% | 
C[C@@H]1[C@H](O)[C@@H](C)/C=C/C=C/C=C/C=C/C=C/C=C/C=C/[C@H](O[C@@H]2O[C@H](C)[C@@H](O)[C@H](N)[C@@H]2O)C[C@@H]2O[C@](O)(C[C@@H](O)C[C@@H](O)[C@H](O)CC[C@@H](O)C[C@@H](O)CC(=O)O[C@H]1C)C[C@H](O)[C@H]2C(=O)O [AMPHOTERICIN B] |  |  | 0.5 µg/mL (≈ 0.541 µM) |  | 
CCCCCCCCOc1ccc(NC(=O)C(CCCN)NC(=O)[C@]2(O)C[C@@H](O)[C@@H](O)[C@H](OC(=O)/C=C/c3ccc(O)cc3)C2)cc1 (stereo not given in full) | 4 µg/mL (≈ 6.1 µM) | 32 µg/mL (≈ 48.8 µM) | 8 µg/mL (≈ 12.2 µM) | 100% | 
CCCCCCCCOc1ccc(NC(=O)[C@]2(O)C[C@@H](O)[C@@H](O)[C@H](OC(=O)/C=C/c3ccc(O)c(O)c3)C2)cc1 | 2 µg/mL (≈ 3.59 µM) | > 64 µg/mL | 8 µg/mL (≈ 14.3 µM) | 50% | 
O=C(/C=C/c1ccc(O)c(O)c1)O[C@@H]1C[C@](O)(C(=O)O)C[C@@H](O)[C@H]1O [CHLOROGENIC ACID] |  |  | > 64 µg/mL | 100% | > 64 µg/mL
CCCCCCCCOc1ccc(NC(=O)C(NC(=O)[C@@]2(O)C[C@@H](OC(=O)/C=C/c3ccc(O)c(O)c3)[C@@H]3OC(C)(C)O[C@@H]3C2)C(C)OC(C)(C)C)cc1 (stereo not given in full) | 4 µg/mL (≈ 5.3 µM) | > 64 µg/mL | 32 µg/mL (≈ 42.4 µM) | 6.2% | 
CCCCCCCCOc1ccc(NC(=O)C(COC(C)(C)C)NC(=O)[C@@]2(O)C[C@@H](OC(=O)/C=C/c3ccc(O)c(O)c3)[C@@H]3OC(C)(C)O[C@@H]3C2)cc1 (stereo not given in full) | 2 µg/mL (≈ 2.7 µM) | > 64 µg/mL | 32 µg/mL (≈ 43.2 µM) | 31.3% | 
CCCCCCCCOc1ccc(NC(=O)C(COC(C)(C)C)NC(=O)[C@]2(O)C[C@@H](O)[C@@H](O)[C@H](OC(=O)/C=C/c3ccc(O)c(O)c3)C2)cc1 (stereo not given in full) | 2 µg/mL (≈ 2.85 µM) | > 64 µg/mL | 4 µg/mL (≈ 5.71 µM) | 31.1% | 
OC(Cn1cncn1)(Cn1cncn1)c1ccc(F)cc1F [FLUCONAZOLE] | 0.5 µg/mL (≈ 1.63 µM) | > 64 µg/mL | 0.25 µg/mL (≈ 0.816 µM) |  | 
CCCCCCCCOc1ccc(NC(=O)C(CCCNC(=O)OC(C)(C)C)NC(=O)[C@]2(O)C[C@@H](O)[C@@H](O)[C@H](OC(=O)CCc3ccc(O)c(O)c3)C2)cc1 (stereo not given in full) | 4 µg/mL (≈ 5.17 µM) | > 64 µg/mL | > 64 µg/mL | 21.1% | 
CCCCCCCCOc1ccc(NC(=O)C(NC(=O)[C@]2(O)C[C@@H](O)[C@@H](O)[C@H](OC(=O)/C=C/c3ccc(O)c(O)c3)C2)C(C)O)cc1 (stereo not given in full) | 2 µg/mL (≈ 3.04 µM) | > 64 µg/mL | 8 µg/mL (≈ 12.1 µM) | 12.5% | 2 µg/mL (≈ 3.04 µM)
CCCCCCCCOc1ccc(NC(=O)C(CCCNC(=O)OC(C)(C)C)NC(=O)[C@]2(O)C[C@@H](O)[C@@H](O)[C@H](OC(=O)/C=C/c3ccc(O)c(O)c3)C2)cc1 (stereo not given in full) | 1 µg/mL (≈ 1.3 µM) | > 64 µg/mL | 2 µg/mL (≈ 2.59 µM) | 25% | 
CCCCCCCCOc1ccc(NC(=O)C(NC(=O)[C@]2(O)C[C@@H](O)[C@@H](O)[C@H](OC(=O)/C=C/c3ccc(O)c(O)c3)C2)C(C)OC(C)(C)C)cc1 (stereo not given in full) | 1 µg/mL (≈ 1.4 µM) | > 64 µg/mL | 2 µg/mL (≈ 2.8 µM) | 50% | 2 µg/mL (≈ 2.8 µM)
CCCCCCCCOc1ccc(NC(=O)C(CCCNC(=O)OC(C)(C)C)NC(=O)[C@@]2(O)C[C@@H](OC(=O)/C=C/c3ccc(O)c(O)c3)[C@@H]3OC(C)(C)O[C@@H]3C2)cc1 (stereo not given in full) | 2 µg/mL (≈ 2.46 µM) | > 64 µg/mL | > 64 µg/mL | 12.5% | 
CCCCCCCCOc1ccc(NC(=O)C(CCCN)NC(=O)[C@]2(O)C[C@@H](O)[C@@H](O)[C@H](OC(=O)CCc3ccc(O)c(O)c3)C2)cc1 (stereo not given in full) | 8 µg/mL (≈ 11.9 µM) | 64 µg/mL (≈ 95 µM) | 16 µg/mL (≈ 23.7 µM) | 10.5% | 
CCCCCCCCOc1ccc(NC(=O)C(CC(=O)O)NC(=O)[C@]2(O)C[C@@H](O)[C@@H](O)[C@H](OC(=O)/C=C/c3ccc(O)c(O)c3)C2)cc1 (stereo not given in full) | 16 µg/mL (≈ 23.8 µM) | > 64 µg/mL | 64 µg/mL (≈ 95.1 µM) | 6.3% | 
CCCCCCCCOc1ccc(NC(=O)C(CCCNC(=O)OC(C)(C)C)NC(=O)[C@]2(O)C[C@@H](O)[C@@H](O)[C@H](OC(=O)/C=C/c3ccc(O)cc3)C2)cc1 (stereo not given in full) | > 64 µg/mL | > 64 µg/mL | > 64 µg/mL | 31.6% | 
CCCCCCCCOc1ccc(NC(=O)C(CC(=O)OC(C)(C)C)NC(=O)[C@]2(O)C[C@@H](O)[C@@H](O)[C@H](OC(=O)/C=C/c3ccc(O)c(O)c3)C2)cc1 (stereo not given in full) | 2 µg/mL (≈ 2.74 µM) | > 64 µg/mL | 2 µg/mL (≈ 2.74 µM) | 37.5% | 
